# Only some compounds are listed: those with a hit (about 1.6% of all), similar ones and a draw of the others.
# HIV Rev-RRE inh: inhibitors of HIV-1 Rev-RRE RNA interaction; Rev peptide-RRE RNA binding, FRET; inhibition, % at 8 µM; hit rate 0.79% among 97,000;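 active means inhibition above the screen-wide mean plus 3 SD, cut at about 35% in these data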
#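 Test system – labelled RRE RNA duplex and labelled Rev peptide · Reagent – labelled Rev peptide · Doses – one concentration, 8 µM nominal · Incubation – 5 + 15 min at 25 °C · Signal – FRET fluorescence readout · Read-out basis – % inhibition of FRET ratio versus controls · Control set – DMSO wells as 0% and neomycin B wells as 100% inhibition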
# GALR2 agonist: GALR2 (human) receptor agonism; hit rate 0.48% among 140,000; O43603; activation, % (concentration not given with the values); GALR2-expressing cells, agonist activation read-out; in the data active means activation above about 5%, passing the limit was not always enough
# Target sequence (O43603 whole entry, looked up): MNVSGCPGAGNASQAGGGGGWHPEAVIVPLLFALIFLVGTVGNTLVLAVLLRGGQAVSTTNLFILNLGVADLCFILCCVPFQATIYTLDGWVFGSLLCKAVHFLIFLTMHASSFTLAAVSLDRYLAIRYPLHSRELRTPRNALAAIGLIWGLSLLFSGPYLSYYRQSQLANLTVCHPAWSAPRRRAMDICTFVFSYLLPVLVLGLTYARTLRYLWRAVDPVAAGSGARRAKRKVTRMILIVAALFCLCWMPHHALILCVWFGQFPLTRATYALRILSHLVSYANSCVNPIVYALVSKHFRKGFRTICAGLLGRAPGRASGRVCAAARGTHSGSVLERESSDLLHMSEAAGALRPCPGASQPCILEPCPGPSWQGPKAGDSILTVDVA
# S1P2 ag: S1P2 (human) receptor agonism; S1P2-expressing cell line, agonist reporter read-out; activation, % at 4.5 µM; hit rate 0.46% among 97,000; AID 729; in the data active means activation above about 16%
# GALR2 antag: antagonists of human galanin receptor 2 (GALR2); AID 828; GALR2-expressing cells, antagonist mode; hit rate 0.39% among 140,000; inhibition, % at 4 µM; in the data active means inhibition above about 27%;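 further: cells stimulated with galanin 1-16 at roughly its EC80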
# S1P2 antag: S1P2 (human) receptor antagonism. O95136. cell-based S1P2 antagonist assay, inhibition at 5 uM. inhibition, % at 5 µM. hit rate 0.21% among 97,000; in the data active means inhibition above about 45%;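 further: CRE beta-lactamase reporter cells expressing human S1P2 stimulated with S1P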
# Hits are given with their value; n = inactive; x = no result given; [ ] = remark or other dose.
SMILES,HIV Rev-RRE inh,GALR2 agonist,S1P2 ag,GALR2 antag,S1P2 antag
COc1ccc(/C=N/NC(=O)c2nc(-c3ccccc3)cc(-c3ccccc3)n2)cc1,n,n,n,n,54
O=C(O)c1ccc(NC(=O)c2cccc(N3C(=O)C4C5CCC(C5)C4C3=O)c2)cc1 (stereo unspecified),x,n,x,n,x
Cn1c(=O)c2c(SCc3cccnc3)nc(C3CC3)nc2n(C)c1=O,n,n,n,n,n
CCN(CC)C(=S)Nc1ccc(Cl)c(Cl)c1,x,n,x,n,x
COc1ccc(OC)c(C2C(C(=O)Nc3nc4ccccc4s3)=C(C)NC3=C2C(=O)CCC3)c1 (stereo unspecified),n,14,24,n,n
CC(=O)N1N=C(C)CC1c1ccc(O)cc1 (stereo unspecified),x,n,x,n,x
O=C(N/N=C/c1cc(Cl)ccc1O)c1ccc(Br)cc1,x,n,x,n,x
CCN(CC)CC(=O)N1N=C(c2cccs2)CC1c1ccco1 (stereo unspecified),n,n,n,n,n
Nc1nc(Br)c2c(F)cccc2c1-c1ccccc1,n,n,n,n,n
Nc1nc(Br)c2c(F)cccc2c1-c1ccc(F)cc1,n,n,22,n,n
CN(C)c1ccc(NC(=O)c2cccc(N3C(=O)C4C5C=CC(C5)C4C3=O)c2)cc1 (stereo unspecified),n,n,n,47,n
Cc1cc(/C=C2\SC(=S)N(Cc3ccco3)C2=O)c(C)n1-c1cccnc1,95[fluorescence artefact?],n,n,n,n
Cc1ccsc1C1NC(=O)c2c(sc3c2CCN(C)C3)N1 (stereo unspecified),100[fluorescence artefact?],n,n,n,n
CC(NS(=O)(=O)c1cccc(S(=O)(=O)c2ccccc2)c1)C(=O)O (stereo unspecified),x,n,x,n,x
COc1ccccc1NC(=O)c1sc2nc(Cc3ccccc3)cc(C(F)(F)F)c2c1N,44,n,n,n,n
CCCCN1C(=O)/C(=C/C=C2\N(C)c3ccccc3C2(C)C)SC1=S,140[fluorescence artefact?],n,n,n,n
CC12CCC(C/C1=N\N=C1\NC(=O)/C(=C\c3ccc(Cl)cc3)S1)C2(C)C (stereo unspecified),x,n,x,n,x
Cc1cc(C)c(COc2ccc(/C=N/n3c(C)n[nH]c3=S)cc2)c(C)c1,x,n,x,n,x
C/C(O)=c1/ccc2cccc3nc(C)nc1c23,91[fluorescence artefact?],n,n,n,n
Cc1ccc(NS(=O)(=O)c2cc(-c3n[nH]c(=O)c4ccccc34)ccc2C)cc1,x,n,x,n,x
COc1cc(/C=N/Nc2nc(Nc3ccccc3)nc(-n3nc(C)cc3C)n2)cc(OC)c1OC,x,8.1,x,n,x
CN1C(=O)CSc2ccc(NC(=O)Nc3ccccn3)cc21,n,n,n,n,51
Nc1c(C(=O)Nc2ccc(F)cc2)sc2nc(-c3ccco3)ccc12,46,n,n,n,n
CCOC(=O)c1sc2nc(-c3ccccc3)ccc2c1N,x,n,x,n,x
O=c1c2c([nH]c3ccccc13)CCCCCC2,n,n,n,n,n
SMILES,HIV Rev-RRE inh,GALR2 agonist,S1P2 ag,GALR2 antag,S1P2 antag
COc1ccc(-c2cc(-c3ccccc3)c(C#N)c(S(C)(=O)=O)n2)cc1,n,n,n,n,n
CCC(C)(C(=O)Nc1ccccc1C)N(C(=O)CNC(C)=O)c1ccccc1C (stereo unspecified),x,n,x,n,x
Cc1ccc2[nH]c(=O)c(C3C(C#N)=C(N)Oc4c3ccc3cccnc43)cc2c1 (stereo unspecified),n,n,n,n,n
Cc1ccc(NC(=O)c2sc3nc4c(c(-c5ccco5)c3c2N)CCC4)cc1,n,n,n,n,n
CN1CCc2nc(SCC(=O)Nc3cccc(F)c3)c(C#N)c(-c3cccs3)c2C1,56,n,n,n,n
O=c1c2ccccc2[nH]c2ccccc12,x,5.6,x,n,x
Cn1c(-c2cc3ccc(OC(=O)C(C)(C)C)cc3oc2=O)nc2ccccc21,n,46,34,n,n
O=C(N/N=C\c1cc(Br)ccc1O)c1ccc(S(=O)(=O)N2CCCCC2)cc1,x,6.1,x,n,x
Nc1c(C(=O)Nc2ccc(Br)cc2)sc2nc(-c3ccco3)ccc12,46,n,n,n,n
Cc1ccc(S(=O)(=O)Nc2ccccc2CNc2cccc(C)n2)cc1,x,n,x,n,x
Cc1cc(Br)ccc1OCCCCNCCO,n,n,69,n,n
CCOC(=O)c1cc(C#N)c(Oc2ccccc2OC)nc1-c1ccccc1,n,n,n,n,n

# From PubChem
